Laboratory results reported in ChEMBL document CHEMBL3421557, “Sesamol reduces the atherogenicity of electronegative L5 LDL in vivo and in vitro” (J Nat Prod, 2015).
Active and inactive are the calls of the source. No cut-off for these calls is given here.

Tests used:
Syrian golden hamster [1] = assay: Toxicity in high-fat diet fed Syrian hamster assessed as mortality at 50 to 100 mg/kg, po administered for 16 weeks measured over 22 weeks; type: organism-based, Mesocricetus auratus; design: dose 50-100 mg/kg, route oral; conditions: in vivo, 3696 h
Syrian golden hamster [2] = assay: Toxicity in high-fat diet fed Syrian hamster assessed as change in body weight at 50 to 100 mg/kg, po administered for 16 weeks measured over 22 weeks; type: organism-based, Mesocricetus auratus; design: dose 50-100 mg/kg, route oral; conditions: in vivo, 3696 h
Syrian golden hamster [3] = assay: Antiatherogenic activity in high-fat diet fed po dosed Syrian hamster assessed as decrease in total LDL electronegativity administered for 16 weeks by agarose gel electrophoresis; type: functional, organism-based; conditions: Mesocricetus auratus
Procedure, shortened: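 Total LDL from hamsters fed 16 weeks as chow, HFD, or HFD plus 50 or 100 mg/kg by gavage in 0.5% CMC. LDL isolated by KBr ultracentrifugation with EDTA and nitrogen protection. Samples of 2.5 µg run on 0.7% agarose (90 mM Tris/90 mM boric acid, pH 8.2) at 100 V for 1.4 h to assess electronegativity.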

Syrian golden hamster [4] = assay: Antiatherogenic activity in high-fat diet fed po dosed Syrian hamster assessed as decrease in plasma L5 level administered for 16 weeks by fast protein liquid chromatographic analysis; type: functional, organism-based; conditions: Mesocricetus auratus
Syrian golden hamster [5] = assay: Antiatherogenic activity in high-fat diet fed Syrian hamster assessed as decrease in plasma total cholesterol level at 50 to 100 mg/kg, po administered for 16 weeks by automated analyzer relative to high-fat diet fed control; type: functional, organism-based; conditions: Mesocricetus auratus
Procedure, shortened: (§1)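 High-fat-diet hamsters gavaged 50 or 100 mg/kg in 0.5% CMC for 16 weeks (n = 8/group); chow and HFD controls received vehicle. Serum from fasted blood (3000g, 10 min) was assayed for TC, TG, VLDL-C, LDL-C and HDL-C with enzymatic kits on an automated analyzer. Mean ± SD, Student's t-test versus HFD group.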

Syrian golden hamster [6] = assay: Antiatherogenic activity in high-fat diet fed Syrian hamster assessed as decrease in plasma very-low-density lipoprotein cholesterol level at 50 to 100 mg/kg, po administered for 16 weeks by automated analyzer relative to high-fat diet fed control; type: functional, organism-based; conditions: Mesocricetus auratus; procedure, shortened: as §1
Syrian golden hamster [7] = assay: Antiatherogenic activity in high-fat diet fed Syrian hamster assessed as decrease in plasma low-density lipoprotein cholesterol level at 50 to 100 mg/kg, po administered for 16 weeks by automated analyzer relative to high-fat diet fed control; type: functional, organism-based; conditions: Mesocricetus auratus; procedure, shortened: as §1
Syrian golden hamster [8] = assay: Antiatherogenic activity in high-fat diet fed Syrian hamster assessed as decrease in plasma trigylceride level at 50 to 100 mg/kg, po administered for 16 weeks by automated analyzer relative to high-fat diet fed control; type: functional, organism-based; conditions: Mesocricetus auratus; procedure, shortened: as §1
Syrian golden hamster [9] = assay: Antiatherogenic activity in high-fat diet fed Syrian hamster assessed as reduction of atherosclerotic lesions size in aortic arch at 50 mg/kg, po administered for 16 weeks by oil red o staining-based assay relative to high-fat diet fed control; type: functional, Mesocricetus auratus; design: scale not given: the % may be the effect or the level left
Procedure, shortened: (§2)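 High-fat-diet hamsters gavaged 50 or 100 mg/kg in 0.5% CMC for 16 weeks (n = 8/group). Aorta from root to mid-descending thoracic segment was fixed in 4% PFA and stained with 0.6% Oil Red O in 60% isopropanol for 30 min. Plaque area was taken as a ratio of total luminal area from stereoscope en face images. Mean ± SD, t-test.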

Syrian golden hamster [10] = assay: Antiatherogenic activity in high-fat diet fed Syrian hamster assessed as reduction of atherosclerotic lesions size in aortic arch at 100 mg/kg, po administered for 16 weeks by oil red o staining-based assay relative to high-fat diet fed control; type: functional, Mesocricetus auratus; design: scale not given: the % may be the effect or the level left; procedure, shortened: as §2
Syrian golden hamster [11] = assay: Antiatherogenic activity in high-fat diet fed Syrian hamster assessed as decrease in plasma L5 level at 50 mg/kg, po administered for 16 weeks by fast protein liquid chromatographic analysis (reference value: 13.7%); type: functional, Mesocricetus auratus; design: scale not given: the % may be the effect or the level left
Syrian golden hamster [12] = assay: Antiatherogenic activity in high-fat diet fed Syrian hamster assessed as decrease in plasma L5 level at 100 mg/kg, po administered for 16 weeks by fast protein liquid chromatographic analysis (reference value: 13.7%); type: functional, Mesocricetus auratus; design: scale not given: the % may be the effect or the level left
Homo sapiens = species on record: Homo sapiens; assay: Inhibition of L5-induced apoptosis in HAEC preincubated for 30 mins followed by L5 induction measured after 24 hrs by Hoechst 33342 and calcein-AM staining-based fluorescence microscopic analysis; type: functional
Procedure, shortened: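 Subconfluent HAECs pretreated 30 min with vehicle (0.1% DMSO) or agent (0.3, 1, 3 µM), then ± L5 (50 µg/mL; L1 as negative control) for 24 h. Cells stained 10 min with 1 µM Hoechst 33342 plus calcein-AM and imaged by epifluorescence. Condensed or fragmented nuclei were scored as apoptotic; percentage of apoptotic cells from 6 samples, mean ± SD, t-test.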

Oc1ccc2c(c1)OCO2
Activity (Syrian golden hamster [1]): Non-toxic
Activity (Syrian golden hamster [2]): Non-toxic
Activity (Syrian golden hamster [3]): Dose-dependent effect
Activity (Syrian golden hamster [4]): Dose-dependent effect
Activity (Syrian golden hamster [5]): Active
Activity (Syrian golden hamster [6]): Active
Activity (Syrian golden hamster [7]): Active
Activity (Syrian golden hamster [8]): Active
Activity (Syrian golden hamster [9]): 31.5%
Activity (Syrian golden hamster [10]): 47.3%
Activity (Syrian golden hamster [11]): 9.5%
Activity (Syrian golden hamster [12]): 5.7%
inhibition (Homo sapiens): Dose-dependent effect
